Among the data in BindingDB's records for doi:10.1016/j.bmcl.2005.10.065 (Cytrx Laboratories, 2005) are IC50 values, retold here.

This assay deals with T1, NADP-dependent malic enzyme (Homo sapiens, UniProt P48163).
T1 sequence (P48163 whole entry): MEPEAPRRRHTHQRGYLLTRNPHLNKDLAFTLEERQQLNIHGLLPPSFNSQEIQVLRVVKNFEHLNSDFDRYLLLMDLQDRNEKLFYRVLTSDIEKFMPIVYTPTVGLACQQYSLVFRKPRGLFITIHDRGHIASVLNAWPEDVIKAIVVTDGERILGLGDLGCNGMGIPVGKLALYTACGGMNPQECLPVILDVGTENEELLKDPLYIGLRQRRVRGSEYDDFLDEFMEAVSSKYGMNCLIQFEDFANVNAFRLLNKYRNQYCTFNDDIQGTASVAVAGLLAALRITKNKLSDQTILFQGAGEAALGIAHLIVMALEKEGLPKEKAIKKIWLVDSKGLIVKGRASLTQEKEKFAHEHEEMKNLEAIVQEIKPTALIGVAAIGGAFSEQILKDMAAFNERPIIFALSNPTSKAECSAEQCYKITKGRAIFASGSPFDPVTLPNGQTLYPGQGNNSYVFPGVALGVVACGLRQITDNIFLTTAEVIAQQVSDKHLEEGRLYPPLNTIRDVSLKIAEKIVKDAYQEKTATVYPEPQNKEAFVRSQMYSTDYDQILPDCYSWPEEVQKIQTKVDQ
Put plainly: Inhibitory activity against cytosolic malic enzyme. A digest of the protocol: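 Coupled endpoint assay. Enzyme pre-incubated with compound 45 min at room temperature in 85 mM Tris pH 7.5 containing 2 mM malic acid and 5 mM MnCl2. Reaction started with 124 µM NADP, run 30 min at room temperature, stopped with 0.5 M EDTA. NADPH formed read via MTS/PMS reduction to formazan, absorbance at 492 nm.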

`COc1ccc(N2CCN(c3cc(O)n(-c4cccc(Cl)c4Cl)c3O)CC2)cc1` [1-(2,3-dichlorophenyl)-3-(4-(4-methoxyphenyl)piperazin-1-yl)pyrrolidine-2,5-dione]: the IC50 (usually the concentration needed to halve the response being measured) is above 20 µM.
`COc1ccc(N2CCN(c3cc(O)n(-c4ccccc4)c3O)CC2)cc1` [3-(4-(4-methoxyphenyl)piperazin-1-yl)-1-phenylpyrrolidine-2,5-dione] came in with an IC50 above 20 µM.
